Data: ChEMBL document CHEMBL1149380, “Synthesis of thieno[2,3-b]pyridinones acting as cytoprotectants and as inhibitors of [3H]glycine binding to the N-methyl-D-aspartate (NMDA) receptor” (J Med Chem, 2006)

What was measured:
Glutamate NMDA receptor = assay: Inhibition of [3H]glycine binding to NMDA receptor in rat brain membranes; type: cell membranes
Outline: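 [3H]glycine displaced from rat hippocampal membranes in presence of 10 µM glutamic acid; 4-5 inhibitor concentrations giving 20-90% inhibition of specific binding; Ki derived; number of experiments given per value.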

L cells = assay: Cytotoxicity against mouse fibroblast L(tk-) cells transfected with human NMDA using LDH assay; type: functional, cell-based; details: L929
Outline: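 Mouse L(tk-) fibroblast clone L12-G10 co-transfected with dexamethasone-inducible human NR1a/NR2A; seeded 15 × 10^3 cells/well, grown overnight, then receptor expression induced with 4 µM dexamethasone in Mg2+-free medium with 5% FCS (supplies glutamate and glycine) and 50 mM KCl. Compounds added at increasing, trypan-blue-verified nontoxic concentrations for 24 h. Cell death read as LDH release (INT formazan, 490 nm) relative to total LDH; four-parameter logistic fit for IC50.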

Rattus norvegicus [1] = assay: Effect on brain tissue level after 6 min at 10mg/kg, iv; type: ADME, organism-based, Wistar; details: in vivo, 0.1 h
Outline: (§1)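 Male Wistar rats given 10 mg/kg intravenously; plasma and brain tissue levels measured 6 min (n = 3) and 1 h (n = 3) after dosing; brain expressed as µmol/kg.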

Mus musculus [2] = assay: Protection of mice against maximal e-shock after 30 min at 43 mg/kg; type: functional
Outline: (§2)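 Male Swiss mice, 10 per dose, dosed intraperitoneally (vehicle 8 parts DMSO, 10 parts H2O); doses spanned 0.3-100 mg/kg depending on compound. Maximal electroshock applied 30 or 60 min later; tonic hind limb extension scored as unprotected. Dose-response fitted to a hyperbolic function giving ID50.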

Rattus norvegicus [3] = assay: Effect on brain tissue level after 1h at 10 mg/kg, iv; type: ADME, organism-based, Wistar; parameters: dose 10 mg/kg, route intravenous; details: in vivo; outline: as §1
D(2) dopamine receptor = D(2) dopamine receptor (Rattus norvegicus, UniProt P61169); assay: Displacement of [3H]raclopride from dopamine receptor D2 in rat striatal membrane; type: cell membranes, Striatum
Mus musculus [4] = assay: Protection of mice against maximal e-shock at 30 mg/kg; type: functional; outline: as §2
Rattus norvegicus [5] = assay: Effect on brain tissue level after 6 min at 5 mg/kg, iv; type: ADME, organism-based, Wistar; parameters: dose 5 mg/kg, route intravenous; details: in vivo, 0.1 h
Outline: (§3)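 Male Wistar rats given 5 mg/kg intravenously; plasma and brain tissue levels measured at 6 min and 1 h, n = 3 per time; brain expressed as µmol/kg.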

Rattus norvegicus [6] = assay: Effect on brain tissue level after 1h at 5 mg/kg, iv; type: ADME, organism-based, Wistar; parameters: dose 5 mg/kg, route intravenous; details: in vivo; outline: as §3
Mus musculus [7] = assay: Protection of mice against maximal e-shock at 0.7 mg/kg; type: functional; outline: as §2
Mus musculus [8] = assay: Protection of mice against maximal e-shock after 30 min at 15.5 mg/kg; type: functional; outline: as §2
Mus musculus [9] = assay: Protection of mice against maximal e-shock after 60 min at 13.5 mg/kg; type: functional; outline: as §2

D(2) dopamine receptor, sequence (P61169 whole entry): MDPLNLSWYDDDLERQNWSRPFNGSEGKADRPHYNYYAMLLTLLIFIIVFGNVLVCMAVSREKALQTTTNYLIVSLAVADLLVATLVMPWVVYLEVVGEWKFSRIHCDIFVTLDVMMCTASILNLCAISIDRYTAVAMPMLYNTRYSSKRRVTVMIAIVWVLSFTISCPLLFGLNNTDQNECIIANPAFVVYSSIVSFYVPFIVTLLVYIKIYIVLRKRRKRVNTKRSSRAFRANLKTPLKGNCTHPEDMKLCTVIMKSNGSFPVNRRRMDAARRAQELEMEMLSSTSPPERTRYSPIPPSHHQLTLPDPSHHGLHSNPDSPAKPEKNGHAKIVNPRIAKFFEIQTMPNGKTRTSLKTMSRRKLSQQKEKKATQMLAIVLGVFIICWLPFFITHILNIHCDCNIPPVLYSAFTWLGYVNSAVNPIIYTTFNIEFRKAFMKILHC

Structure (SMILES)	Ki (Glutamate NMDA receptor) [nM]	IC50 (L cells) [nM]	also measured
CC(C)c1csc2nc(O)c(-c3ccccc3)c(O)c12	1530		
CCc1csc2nc(O)c(-c3cccc(Oc4ccccc4)c3)c(O)c12	179	> 50000	
Oc1nc2sc(Cl)c(C3CC3)c2c(O)c1-c1ccccc1	58		
CCCc1c(Cl)sc2nc(O)c(-c3cccc(Oc4ccccc4)c3)c(O)c12	4.12	15900	
Oc1nc2sc(Br)cc2c(O)c1-c1ccccc1	1770		
Oc1nc2sc(Cl)c(C3CC3)c2c(O)c1-c1cccc(Oc2ccccc2)c1	9.5		
CC(C)c1c(Cl)sc2nc(S)c(-c3cccc(Oc4ccccc4)c3)c(O)c12	139		
Oc1nc2sc3c(c2c(O)c1-c1ccccc1)CCCC3	4300		
COCc1csc2nc(O)c(-c3cccc(Oc4ccccc4)c3)c(O)c12	36	55800	
Oc1nc2cscc2c(O)c1-c1ccccc1	26000		
Oc1nc2sc3c(c2c(O)c1-c1cccc(Oc2ccccc2)c1)CCCC3	392	> 30000	
CC(C)c1c(Cl)sc2nc(O)c(-c3ccccc3)c(O)c12	6.6		
CC(C)c1c(Cl)sc2nc(O)c(-c3cccc(Oc4ccccc4)c3)c(O)c12	1.46	5200	brain level (Rattus norvegicus [1]): 3.5 µmol/kg; Activity (Mus musculus [2]): 50%; brain level (Rattus norvegicus [3]): 0.28 µmol/kg
OCc1c(Cl)sc2nc(O)c(-c3cccc(Oc4ccccc4)c3)c(O)c12	69		
Cc1cc2c(O)c(-c3ccccc3)c(O)nc2s1	9500		
CCC(C)c1c(Cl)sc2nc(O)c(-c3cccc(Oc4ccccc4)c3)c(O)c12 (centres undefined)	2	7900	
NCCc1c(Cl)sc2[nH]c(=O)c(-c3cccc(Oc4ccccc4)c3)c(O)c12	16500		IC50 (D(2) dopamine receptor): > 30000 nM
CC(C)(C)c1c(Cl)sc2nc(O)c(-c3cccc(Oc4ccccc4)c3)c(O)c12	3.3	15500	
Oc1nc2sc(Cl)c(C3CCCCC3)c2c(O)c1-c1cccc(Oc2ccccc2)c1	> 30000	> 50000	
CCc1csc2nc(O)c(-c3ccccc3)c(O)c12	530		
CCc1c(Cl)sc2nc(O)c(-c3ccccc3)c(O)c12	8.9		
CCc1c(Br)sc2nc(O)c(-c3ccccc3)c(O)c12	10.5		
CC(C)c1c(Cl)sc2nc(S)c(-c3ccccc3)c(O)c12	890		
Cc1csc2nc(O)c(-c3ccccc3)c(O)c12	8300		
Oc1nc2scc(C3CC3)c2c(O)c1-c1ccccc1	4750		
Oc1nc2ccsc2c(O)c1-c1ccccc1	97500		

Structure (SMILES)	Ki (Glutamate NMDA receptor) [nM]	IC50 (L cells) [nM]	also measured
CCC(C)c1csc2nc(O)c(-c3cccc(Oc4ccccc4)c3)c(O)c12 (centres undefined)	96	> 50000	
Oc1nc2sc3c(c2c(O)c1-c1cccc(Oc2ccccc2)c1)CCCS3	37	> 250000	
Oc1nc2sc(Cl)cc2c(O)c1-c1cccc(Oc2ccccc2)c1	16.6	15400	Activity (Mus musculus [4]): 10%
O=c1[nH]c2cc(Cl)ccc2c(O)c1-c1ccccc1	151		
O=c1[nH]c2cc(Cl)ccc2c(O)c1-c1cccc(Oc2ccccc2)c1	1.4		brain level (Rattus norvegicus [5]): 5.5 µmol/kg; brain level (Rattus norvegicus [6]): 1.4 µmol/kg; Activity (Mus musculus [7]): 50%
O=c1[nH]c2ccccc2c(O)c1-c1ccccc1	12200		
CCc1cc2c(O)c(-c3ccccc3)c(O)nc2s1	3100		
COCc1c(Cl)sc2nc(O)c(-c3cccc(Oc4ccccc4)c3)c(O)c12	1.6	15700	Activity (Mus musculus [4]): 30%
Cc1sc2nc(O)c(-c3ccccc3)c(O)c2c1C	1270		
Oc1nc2sc3c(c2c(O)c1-c1cccs1)CCCC3	23100		
Cc1c(Br)sc2nc(O)c(-c3ccccc3)c(O)c12	390		
CC1=C(CN)SC2NC(=O)C(c3cccc(Oc4ccccc4)c3)=C(O)C12 (centres undefined)	1980		
Cc1c(Cl)sc2nc(O)c(-c3cccc(Oc4ccccc4)c3)c(O)c12	23	> 200000	
NCCc1c(Cl)sc2nc(O)c(-c3ccccc3)c(O)c12	4550		IC50 (D(2) dopamine receptor): > 10000 nM
Cc1cc2c(O)c(-c3cccs3)c(O)nc2s1	22700		
Cc1csc2nc(O)c(-c3cccs3)c(O)c12	34000		
CCC(C)c1csc2nc(O)c(-c3ccccc3)c(O)c12 (centres undefined)	940		
Oc1nc2sc3c(c2c(O)c1-c1cccc(Oc2ccccc2)c1)CCC3	118		
CCCCCCc1c(Cl)sc2nc(O)c(-c3cccc(Oc4ccccc4)c3)c(O)c12	80	> 50000	
Cc1csc2nc(O)c(-c3cccc(Oc4ccccc4)c3)c(O)c12	330	> 250000	
CCC(C)c1c(Cl)sc2nc(O)c(-c3ccccc3)c(O)c12 (centres undefined)	5.8		
CCc1c(Cl)sc2nc(O)c(-c3cccc(Oc4ccccc4)c3)c(O)c12	1.11		Activity (Mus musculus [8]): 50%; Activity (Mus musculus [9]): 50%
Cc1c(Cl)sc2nc(O)c(-c3ccccc3)c(O)c12	267		
Oc1nc2sccc2c(O)c1-c1cccc(Oc2ccccc2)c1	368	89200	
Oc1nc2sccc2c(O)c1-c1ccccc1	16400		
